According to ChEMBL document CHEMBL1149338, “Synthesis and in vitro evaluation of salvinorin A analogues: effect of configuration at C(2) and substitution at C(18)” (Bioorg Med Chem Lett, 2006):

Experiments:
[1] = target: T1, Kappa-type opioid receptor (Homo sapiens, UniProt P41145); assay: Inhibition of [3H]diprenorphine binding to human KOR expressed in CHO cells; type: cell-based
Outline: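 Affinity: membranes from CHO cells stably transfected with human κ-opioid receptor; competitive inhibition of [3H]diprenorphine binding; Ki values; mean of at least three independent experiments, each in duplicate.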

[2] = target: T1, Kappa-type opioid receptor; assay: Enhancement of [35S]GTP-gamma-S binding to human KOR expressed in CHO cells; type: functional, cell-based
[3] = target: T1, Kappa-type opioid receptor; assay: Enhancement of [35S]GTP-gamma-S binding to human KOR expressed in CHO cells relative to U50,488H; type: functional, cell-based
[4] = target: T1, Kappa-type opioid receptor; assay: Enhancement of [35S]GTP-gamma-S binding to human KOR expressed in CHO cells relative to U50,488H at 10 uM; type: functional, cell-based

T1 sequence (P41145 whole entry): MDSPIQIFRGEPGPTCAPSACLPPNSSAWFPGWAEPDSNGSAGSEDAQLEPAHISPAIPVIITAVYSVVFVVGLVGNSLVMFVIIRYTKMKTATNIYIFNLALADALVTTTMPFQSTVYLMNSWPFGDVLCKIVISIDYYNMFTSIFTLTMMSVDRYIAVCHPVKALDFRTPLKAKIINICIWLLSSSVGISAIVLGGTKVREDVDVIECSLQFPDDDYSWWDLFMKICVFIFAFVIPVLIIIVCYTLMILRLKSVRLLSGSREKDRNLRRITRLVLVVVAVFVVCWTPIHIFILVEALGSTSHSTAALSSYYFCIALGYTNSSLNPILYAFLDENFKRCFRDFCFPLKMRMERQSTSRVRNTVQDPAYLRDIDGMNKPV

SMILES	Ki [1] [nM]	EC50 [2] [nM]	Efficacy [3] [%]	Efficacy [4] [%]
CC(=O)O[C@H]1C[C@@H](C(=O)N(C)C)[C@]2(C)CC[C@@H]3C(=O)O[C@H](c4ccoc4)C[C@]3(C)[C@H]2C1=O	> 10000			
CCNC[C@@H]1C[C@H](OC(C)=O)C(=O)[C@@H]2C3(C)C[C@@H](c4ccoc4)OC[C@@H]3C(=O)C[C@@]12C (stereo partly drawn)	> 10000			
CCNC[C@@H]1C[C@H](OC(C)=O)C(=O)[C@@H]2C3(C)C[C@@H](c4ccoc4)OC[C@H]3C(=O)C[C@@]12C (stereo partly drawn)	> 10000			
COC(=O)[C@@H]1C[C@H](N(C)C)C(=O)[C@H]2[C@@]1(C)CC[C@H]1C(=O)O[C@H](c3ccoc3)C[C@]21C	168	240	110	
CNC[C@@H]1C[C@H](OC(C)=O)C(=O)[C@@H]2C3(C)C[C@@H](c4ccoc4)OC[C@H]3C(=O)C[C@@]12C (stereo partly drawn)	> 10000			
CCC(=O)O[C@@H]1C[C@@H](C(=O)OC)[C@]2(C)CC[C@H]3C(=O)O[C@H](c4ccoc4)C[C@]3(C)[C@H]2C1=O	641			
CNC[C@@H]1C[C@H](OC(C)=O)C(=O)[C@@H]2C3(C)C[C@@H](c4ccoc4)OC[C@@H]3C(=O)C[C@@]12C (stereo partly drawn)	> 10000			
CC(=O)O[C@H]1C[C@@H](CN(C)C)[C@]2(C)CC(=O)[C@H]3CO[C@H](c4ccoc4)CC3(C)[C@H]2C1=O (stereo partly drawn)	> 10000			
CCC(=O)N[C@H]1C[C@@H](C(=O)OC)[C@]2(C)CC[C@H]3C(=O)O[C@H](c4ccoc4)C[C@]3(C)[C@H]2C1=O	374	444	109	
CCN(C(C)=O)[C@H]1C[C@@H](C(=O)OC)[C@]2(C)CC[C@H]3C(=O)O[C@H](c4ccoc4)C[C@]3(C)[C@H]2C1=O	27.6	25.2	104	
COC[C@@H]1C[C@H](OC(C)=O)C(=O)[C@@H]2C3(C)C[C@@H](c4ccoc4)OC[C@H]3C(=O)C[C@@]12C (stereo partly drawn)	769			70
CCC(=O)N(C)[C@@H]1C[C@@H](C(=O)OC)[C@]2(C)CC[C@H]3C(=O)O[C@H](c4ccoc4)C[C@]3(C)[C@H]2C1=O	6.9	12.6		
COC(=O)[C@@H]1C[C@H](OC(C)=O)C(=O)[C@@H]2[C@@]3(C)C[C@@H](c4ccoc4)OC(=O)[C@H]3CC[C@]21C			88	
CCO[C@@H]1C[C@@H](C(=O)OC)[C@]2(C)CC[C@H]3C(=O)O[C@H](c4ccoc4)C[C@]3(C)[C@H]2C1=O	> 10000			
CCC(=O)N(C)[C@H]1C[C@@H](C(=O)OC)[C@]2(C)CC[C@H]3C(=O)O[C@H](c4ccoc4)C[C@]3(C)[C@H]2C1=O	1.6	0.75		
COC(=O)[C@@H]1C[C@H](N(C)C(C)=O)C(=O)[C@H]2[C@@]1(C)CC[C@H]1C(=O)O[C@H](c3ccoc3)C[C@]21C	3.2	2.4	103	
CCC(=O)N(CC)[C@H]1C[C@@H](C(=O)OC)[C@]2(C)CC[C@H]3C(=O)O[C@H](c4ccoc4)C[C@]3(C)[C@H]2C1=O	38.1	37.2	100	
CCC(=O)N(CC)[C@@H]1C[C@@H](C(=O)OC)[C@]2(C)CC[C@H]3C(=O)O[C@H](c4ccoc4)C[C@]3(C)[C@H]2C1=O	376	857	96	
CCN(C(C)=O)[C@@H]1C[C@@H](C(=O)OC)[C@]2(C)CC[C@H]3C(=O)O[C@H](c4ccoc4)C[C@]3(C)[C@H]2C1=O	240	641	95	

SMILES	Ki [1] [nM]	EC50 [2] [nM]	Efficacy [3] [%]	Efficacy [4] [%]
COC(=O)[C@@H]1C[C@@H](N)C(=O)[C@H]2[C@@]1(C)CC[C@H]1C(=O)O[C@H](c3ccoc3)C[C@]21C	223	1370	84	
CC(=O)O[C@H]1C[C@@H](CO)[C@]2(C)CC(=O)[C@H]3CO[C@H](c4ccoc4)CC3(C)[C@H]2C1=O (stereo partly drawn)	1000			68
CNC(=O)[C@@H]1C[C@H](OC(C)=O)C(=O)[C@@H]2[C@@]3(C)C[C@@H](c4ccoc4)OC(=O)[C@H]3CC[C@]21C	> 1000			
CC(=O)O[C@H]1C[C@@H](CN(C)C)[C@]2(C)CC(=O)[C@@H]3CO[C@H](c4ccoc4)CC3(C)[C@H]2C1=O (stereo partly drawn)	> 10000			
CC(=O)O[C@H]1C[C@@H](C(=O)N(C)C)[C@]2(C)CC[C@H]3C(=O)O[C@H](c4ccoc4)C[C@]3(C)[C@H]2C1=O	> 10000			
CCCC(=O)O[C@@H]1C[C@@H](C(=O)OC)[C@]2(C)CC[C@H]3C(=O)O[C@H](c4ccoc4)C[C@]3(C)[C@H]2C1=O	665			
CC(=O)O[C@H]1C[C@@H](CO)[C@]2(C)CC(=O)[C@@H]3CO[C@H](c4ccoc4)CC3(C)[C@H]2C1=O (stereo partly drawn)	> 10000			
CN[C@H]1C[C@@H](C(=O)OC)[C@]2(C)CC[C@H]3C(=O)O[C@H](c4ccoc4)C[C@]3(C)[C@H]2C1=O	328	825	82	
CCC(=O)N[C@@H]1C[C@@H](C(=O)OC)[C@]2(C)CC[C@H]3C(=O)O[C@H](c4ccoc4)C[C@]3(C)[C@H]2C1=O	117	718	102	
COC(=O)[C@@H]1C[C@@H](OC)C(=O)[C@H]2[C@@]1(C)CC[C@H]1C(=O)O[C@H](c3ccoc3)C[C@]21C	> 10000			
CCNC(=O)[C@@H]1C[C@H](OC(C)=O)C(=O)[C@@H]2[C@@]3(C)C[C@@H](c4ccoc4)OC(=O)[C@H]3CC[C@]21C	> 10000			
CCNC(=O)[C@@H]1C[C@H](OC(C)=O)C(=O)[C@H]2[C@@]1(C)CC[C@H]1C(=O)O[C@H](c3ccoc3)C[C@]21C	> 10000			
COC(=O)[C@@H]1C[C@@H](N(C)C(C)=O)C(=O)[C@H]2[C@@]1(C)CC[C@H]1C(=O)O[C@H](c3ccoc3)C[C@]21C			106	
COC(=O)[C@@H]1C[C@@H](NC(C)C)C(=O)[C@H]2[C@@]1(C)CC[C@H]1C(=O)O[C@H](c3ccoc3)C[C@]21C	2.3	7.2		
COC(=O)[C@@H]1C[C@H](NC(C)=O)C(=O)[C@H]2[C@@]1(C)CC[C@H]1C(=O)O[C@H](c3ccoc3)C[C@]21C	149	188		
COC(=O)[C@@H]1C[C@H](NC(C)C)C(=O)[C@H]2[C@@]1(C)CC[C@H]1C(=O)O[C@H](c3ccoc3)C[C@]21C	17.6	18.9		
CCN[C@H]1C[C@@H](C(=O)OC)[C@]2(C)CC[C@H]3C(=O)O[C@H](c4ccoc4)C[C@]3(C)[C@H]2C1=O	65.2	72.8		
CNC(=O)[C@@H]1C[C@H](OC(C)=O)C(=O)[C@H]2[C@@]1(C)CC[C@H]1C(=O)O[C@H](c3ccoc3)C[C@]21C	1390			71
COC(=O)[C@@H]1C[C@@H](NC(C)=O)C(=O)[C@H]2[C@@]1(C)CC[C@H]1C(=O)O[C@H](c3ccoc3)C[C@]21C	332	339		
